Data as given in ChEMBL document CHEMBL1629621, “Evaluation of strategies for improving proteolytic resistance of antimicrobial peptides by using variants of EFK17, an internal segment of LL-37” (Antimicrob Agents Chemother, 2009).
Values after ≈ are worked out from the molar mass of the structure shown. Active and inactive are the calls of the source. The rule behind the calls is not given here. Where a SMILES comes first, the peptide text is derived from it.

How the values were obtained:
[1] = Stability of the compound at 136 uM after 4 hrs in presence of Pseudomonas aeruginosa elastase; type: ADME
In short: (§1)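 Peptide at 136 µM was incubated with protease (peptide:enzyme 300:1) for 4 h at 37°C in 10 mM Tris, pH 7.4. The reaction was stopped by boiling in Laemmli buffer, then run on Tris-Tricine 16.5% SDS-PAGE and Coomassie stained. Band densitometry gave the undegraded fraction, normalized to peptide incubated without enzyme. Two separate experiments.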

[2] = Stability of the compound at 136 uM after 4 hrs in presence of human neutrophil elastase; type: ADME; in short: as §1
[3] = Stability of the compound at 136 uM after 4 hrs in presence of […] V8 protease; type: ADME; in short: as §1
[4] = Stability of the compound at 136 uM after 4 hrs in presence of aureolysin; type: ADME; in short: as §1
Pseudomonas aeruginosa [5] = test: Antimicrobial activity against Pseudomonas aeruginosa 15159 after 21 hrs by broth microdilution method; type: functional; conditions: Pseudomonas aeruginosa, 15159, 21 h
In short: (§2)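 Microtiter broth dilution at 37°C for 21 h in DEAE-refined LB medium prepared in 10 mM Tris, pH 7.4. Bacteria were grown overnight in 3% trypticase soy broth, rinsed in Tris and used at about 10^6 CFU/ml. Final peptide was 0.6–80 µM in twofold steps. Growth was read visually as pellet and at OD540. MIC is >95% inhibition with no visible pellet. Two separate experiments.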

Staphylococcus aureus [6] = test: Antimicrobial activity against Staphylococcus aureus 29213 after 21 hrs by broth microdilution method; type: functional; conditions: Staphylococcus aureus, 29213, 21 h; in short: as §2
Pseudomonas aeruginosa [7] = test: Antimicrobial activity against Pseudomonas aeruginosa ATCC 27853 after 21 hrs by broth microdilution method; type: functional; conditions: ATCC 27853, 21 h; in short: as §2
Staphylococcus aureus [8] = test: Antimicrobial activity against Staphylococcus aureus 2844 after 21 hrs by broth microdilution method; type: functional; conditions: Staphylococcus aureus, 2844, 21 h; in short: as §2
Lipid bilayer = test: Induction of DOPC-cholesterol liposome leakage in cell-free system at 0.1 to 1 uM after 45 mins; type: functional
In short: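 Carboxyfluorescein-loaded (100 mM, self-quenching) DOPC-cholesterol 3:2 unilamellar liposomes, about 110 nm, at 10 µM lipid in Tris buffer at 37°C with stirring. Peptide was added at a single concentration per experiment, between 0.01 and 1 µM. After a 10 min baseline, fluorescence increase was followed for 45 min and the limiting leakage level taken.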

Staphylococcus aureus [9] = test: Antimicrobial activity against Staphylococcus aureus FDA 486 after 21 hrs by broth microdilution method; type: functional; conditions: FDA 486, 21 h; in short: as §2

Stability [1]	Stability [2]	Stability [3]	Stability [4]	MIC (Pseudomonas aeruginosa [5])	MIC (Staphylococcus aureus [6])	MIC (Pseudomonas aeruginosa [7])	MIC (Staphylococcus aureus [8])	MIC (Staphylococcus aureus [9])	Compound	Activity (Lipid bilayer)
Stable	Stable	Stable	Stable	–	–	–	–	–	CC[C@@H](C)[C@@H](NC(=O)[C@H](CCCNC(=N)N)NC(=O)[C@H](CCC(N)=O)NC(=O)[C@@H](NC(=O)[C@H](NC(=O)[C@H](CCCNC(=N)N)NC(=O)[C@H](CCCCN)NC(=O)[C@@H](Cc1ccccc1)NC(=O)[C@H](CCC(=O)O)NC(C)=O)[C@H](C)CC)C(C)C)C(=O)N[C@@H](CCCCN)C(=O)N[C@@H](CC(=O)O)C(=O)N[C@H](Cc1ccccc1)C(=O)N[C@@H](CC(C)C)C(=O)N[C@@H](CCCNC(=N)N)C(=O)N[C@@H](CC(N)=O)C(=O)N[C@@H](CC(C)C)C(=O)N[C@H](C(N)=O)C(C)C [listing 1 of 2 here]	–
Unstable	Stable	Stable	Stable	10 µM (≈ 24.4 µg/mL)	10 µM (≈ 24.4 µg/mL)	10 µM (≈ 24.4 µg/mL)	5 µM (≈ 12.2 µg/mL)	5 µM (≈ 12.2 µg/mL)	CC(=O)N[C@@H](CCC(=O)O)C(=O)N[C@@H](Cc1c[nH]c2ccccc12)C(=O)N[C@@H](CCCCN)C(=O)N[C@@H](CCCNC(=N)N)C(=O)N[C@@H](Cc1c[nH]c2ccccc12)C(=O)N[C@H](C(=O)N[C@@H](CCC(N)=O)C(=O)N[C@@H](CCCNC(=N)N)C(=O)N[C@@H](Cc1c[nH]c2ccccc12)C(=O)N[C@@H](CCCCN)C(=O)N[C@@H](CC(=O)O)C(=O)N[C@@H](Cc1c[nH]c2ccccc12)C(=O)N[C@@H](CC(C)C)C(=O)N[C@@H](CCCNC(=N)N)C(=O)N[C@@H](CC(N)=O)C(=O)N[C@@H](CC(C)C)C(=O)N[C@H](C(N)=O)C(C)C)C(C)C (Ac-EWKRWVQRWKDWLRNLV-NH2)	Active
–	–	–	–	> 80 µM	> 80 µM	> 80 µM	> 80 µM	> 80 µM	CC[C@@H](C)[C@@H](NC(=O)[C@H](CCCNC(=N)N)NC(=O)[C@H](CCC(N)=O)NC(=O)[C@@H](NC(=O)[C@H](NC(=O)[C@H](CCCNC(=N)N)NC(=O)[C@H](CCCCN)NC(=O)[C@@H](Cc1ccccc1)NC(=O)[C@H](CCC(=O)O)NC(C)=O)[C@H](C)CC)C(C)C)C(=O)N[C@@H](CCCCN)C(=O)N[C@@H](CC(=O)O)C(=O)N[C@H](Cc1ccccc1)C(=O)N[C@@H](CC(C)C)C(=O)N[C@@H](CCCNC(=N)N)C(=O)N[C@@H](CC(N)=O)C(=O)N[C@@H](CC(C)C)C(=O)N[C@H](C(N)=O)C(C)C [listing 2 of 2 here]	–

Compound	Stability [1]	Stability [2]	Stability [3]	Stability [4]	MIC (Pseudomonas aeruginosa [5])	MIC (Staphylococcus aureus [6])	MIC (Pseudomonas aeruginosa [7])	MIC (Staphylococcus aureus [8])	MIC (Staphylococcus aureus [9])	Activity (Lipid bilayer)
CC[C@H](C)[C@H](NC(=O)[C@H](CCCCN)NC(=O)[C@H](CCC(=O)O)NC(=O)[C@H](CCCCN)NC(=O)[C@H](CO)NC(=O)[C@H](CCCCN)NC(=O)[C@H](CCCNC(=N)N)NC(=O)[C@H](Cc1ccccc1)NC(=O)[C@H](Cc1ccccc1)NC(=O)[C@H](CC(=O)O)NC(=O)CNC(=O)[C@H](CC(C)C)NC(=O)[C@@H](N)CC(C)C)C(=O)NCC(=O)N[C@@H](CCCCN)C(=O)N[C@@H](CCC(=O)O)C(=O)N[C@@H](Cc1ccccc1)C(=O)N[C@@H](CCCCN)C(=O)N[C@@H](CCCNC(=N)N)C(=O)N[C@H](C(=O)N[C@H](C(=O)N[C@@H](CCC(N)=O)C(=O)N[C@@H](CCCNC(=N)N)C(=O)N[C@H](C(=O)N[C@@H](CCCCN)C(=O)N[C@@H](CC(=O)O)C(=O)N[C@@H](Cc1ccccc1)C(=O)N[C@@H](CC(C)C)C(=O)N[C@@H](CCCNC(=N)N)C(=O)N[C@@H](CC(N)=O)C(=O)N[C@@H](CC(C)C)C(=O)N[C@H](C(=O)N1CCC[C@H]1C(=O)N[C@@H](CCCNC(=N)N)C(=O)N[C@H](C(=O)N[C@@H](CCC(=O)O)C(=O)N[C@@H](CO)C(=O)O)[C@@H](C)O)C(C)C)[C@@H](C)CC)C(C)C)[C@@H](C)CC [CATHELICIDIN]	Unstable	Unstable	Unstable	Unstable	2.5 µM (≈ 11.2 µg/mL)	5 µM (≈ 22.5 µg/mL)	2.5 µM (≈ 11.2 µg/mL)	5 µM (≈ 22.5 µg/mL)	2.5 µM (≈ 11.2 µg/mL)	–
